Experimental data as given in publication PMC7668563 (International journal of molecular biology (Edmond, Okla.), 2020).
Read-outs that look alike come from different tables or passages of the source.

What was measured:
[1] = target: T1, apo-human transferrin (apo-hTf) (Homo sapiens, UniProt P02787); experiment: Far-UV circular dichroism titration of apo-hTf, secondary structure content
Procedure, shortened: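 Apo-hTf (4.0×10−7 mol L−1) in 2 mM Tris-HCl pH 7.4 was titrated with a 1.0×10−3 mol L−1 stock of test compound in Tris-HCl/2% DMSO, to final 0–2.4×10−6 mol L−1. Far-UV CD was recorded from 190–250 nm under nitrogen in a 1.0 cm cell: six scans at 100 nm/min. Baseline was buffer ± DMSO at room temperature. α-Helix was derived from MRE at 208 nm; β-sheet and random coil by the CD-RRG method.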

[2] = tested on: human breast adenocarcinoma cell line, MCF-7; settings: cited from earlier work
[3] = target: T1, apo-human transferrin (apo-hTf); experiment: UV-Vis absorbance titration of apo-hTf; format: binding; settings: for Ka at 280 nm: absorbance at 280 nm; for Association constants, Ka, 280 nm: absorbance of apo-hTf at 280 nm
[4] = tested on: human colorectal adenocarcinoma cell line, HT-29; settings: cited from earlier work
[5] = target: T1, apo-human transferrin (apo-hTf); experiment: Fluorescence quenching of apo-hTf; format: binding; settings: for biomolecular quenching rate constant kq: kq=Ksv/τ0; for Stern-Volmer quenching constant Ksv / number of binding sites n: pH 7.4; for quenching association constant Ka: pH 7.4, modified Stern-Volmer
Procedure, shortened: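 Intrinsic fluorescence of apo-hTf in Tris-HCl pH 7.4 was titrated with test compound (Tris-HCl/2% DMSO). Conditions: excitation 280 nm, emission 290–500 nm, slits 10/5 nm, 1.0 cm quartz cell, at 296, 303, 310 and 317 K, triplicate titrations. Intensities were corrected for inner filter effect using absorbances at excitation and emission wavelengths. Ksv came from Stern-Volmer plots of F0/F vs [Q]; kq = Ksv/τ0 (τ0 ~1.0×10−8); Ka and n came from the modified Stern-Volmer equation.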

[6] = target: T1, apo-human transferrin (apo-hTf); experiment: Fluorescence resonance energy transfer; format: binding; settings: for Förster critical energy transfer distance R0 / binding distance r (donor-acceptor): k^2=2/3, n=1.336, ØD=0.118; for efficiency of energy transfer E: room temperature, 1.0×10^−5 mol L^−1 each
Procedure, shortened: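 Emission spectrum of 1.0×10−5 mol L−1 apo-hTf and absorption spectrum of 1.0×10−5 mol L−1 test compound were recorded in 20 mM Tris-HCl pH 7.4 at room temperature, 260–450 nm, and their spectral overlap determined. E was calculated from apo-hTf fluorescence without and with equimolar test compound. R0 and donor–acceptor distance r came from Förster equations.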

[7] = target: T1, apo-human transferrin (apo-hTf); experiment: Thermodynamic parameters of apo-hTf complex formation; format: binding; settings: for ∆H° / ∆S°: pH 7.4, from Ksv at 296-317 K
Procedure, shortened: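 Ksv values were obtained from apo-hTf fluorescence quenching at pH 7.4 at 296, 303, 310 and 317 K. ΔH°, ΔS° and ΔG° were derived from linear regression of ln(Ksv) vs 1/T (Van't Hoff equation).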

T1 sequence (P02787 20-698): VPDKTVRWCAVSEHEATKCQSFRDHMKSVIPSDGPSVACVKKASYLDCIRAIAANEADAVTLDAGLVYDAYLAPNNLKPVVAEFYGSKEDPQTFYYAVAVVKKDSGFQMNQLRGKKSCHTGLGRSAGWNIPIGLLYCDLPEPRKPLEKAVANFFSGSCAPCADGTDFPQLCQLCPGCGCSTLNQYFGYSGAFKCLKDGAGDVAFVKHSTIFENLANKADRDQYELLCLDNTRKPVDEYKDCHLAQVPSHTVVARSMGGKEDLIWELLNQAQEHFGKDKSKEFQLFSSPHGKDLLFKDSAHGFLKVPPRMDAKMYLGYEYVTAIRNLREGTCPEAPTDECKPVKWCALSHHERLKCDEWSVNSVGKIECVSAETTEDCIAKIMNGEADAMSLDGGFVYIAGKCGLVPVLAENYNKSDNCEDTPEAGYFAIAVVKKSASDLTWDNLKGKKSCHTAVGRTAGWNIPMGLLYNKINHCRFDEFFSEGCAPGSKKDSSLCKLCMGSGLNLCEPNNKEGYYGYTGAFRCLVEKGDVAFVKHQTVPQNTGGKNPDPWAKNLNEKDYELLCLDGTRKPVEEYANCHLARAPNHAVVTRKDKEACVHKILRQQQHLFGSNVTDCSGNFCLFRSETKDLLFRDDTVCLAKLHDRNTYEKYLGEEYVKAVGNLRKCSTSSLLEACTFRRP

Structure (SMILES): [Cl-].[Cl-].[Mo+4].c1cc[cH-]c1.c1cc[cH-]c1 [Cp2MoCl2]
- other secondary structure content of apo-hTf ([1]; compound concentration 0.4 (M)): 19.3%
- random coil content of apo-hTf ([1]; compound concentration 0.4 (M)): 33.9%
- α-helix content of apo-hTf ([1]; compound concentration 0.4 (M)): 28.7%
- β-sheet content of apo-hTf ([1]; compound concentration 0.4 (M)): 18.1%
- other secondary structure content of apo-hTf ([1]; compound concentration 0.8 (M)): 19.4%
- random coil content of apo-hTf ([1]; compound concentration 0.8 (M)): 34%
- α-helix content of apo-hTf ([1]; compound concentration 0.8 (M)): 28.3%
- β-sheet content of apo-hTf ([1]; compound concentration 0.8 (M)): 18.3%
- other secondary structure content of apo-hTf ([1]; compound concentration 1.2 (M)): 19.9%
- random coil content of apo-hTf ([1]; compound concentration 1.2 (M)): 34.1%
- α-helix content of apo-hTf ([1]; compound concentration 1.2 (M)): 27.6%
- β-sheet content of apo-hTf ([1]; compound concentration 1.2 (M)): 18.4%
- other secondary structure content of apo-hTf ([1]; compound concentration 1.6 (M)): 20%
- random coil content of apo-hTf ([1]; compound concentration 1.6 (M)): 34.3%
- α-helix content of apo-hTf ([1]; compound concentration 1.6 (M)): 27.1%
- β-sheet content of apo-hTf ([1]; compound concentration 1.6 (M)): 18.6%
- other secondary structure content of apo-hTf ([1]; compound concentration 2 (M)): 20.1%
- random coil content of apo-hTf ([1]; compound concentration 2 (M)): 34.5%
- α-helix content of apo-hTf ([1]; compound concentration 2 (M)): 26.5%
- β-sheet content of apo-hTf ([1]; compound concentration 2 (M)): 18.9%
- other secondary structure content of apo-hTf ([1]; compound concentration 2.4 (M)): 20.2%
- random coil content of apo-hTf ([1]; compound concentration 2.4 (M)): 34.7%
- α-helix content of apo-hTf ([1]; compound concentration 2.4 (M)): 25.8%
- β-sheet content of apo-hTf ([1]; compound concentration 2.4 (M)): 19.3%
- IC50 (±SD), MCF-7 [2]: proliferative activity
- IC50 (±SD), MCF-7 ([2]; listed as Cp^2MoCl^2): Proliferative[21],[68]
- Ka at 280 nm [3]: 3060 M⁻¹
- Ka at 361 nm ([3]; absorbance at 361 nm): 3090 M⁻¹
- Association constants, Ka, 280 nm ([3]; pH 7.4): 3.06 10^3 M^−1
- Association constants, Ka, 361 nm ([3]; absorbance of apo-hTf at 361 nm, pH 7.4): 3.09 10^3 M^−1
- IC50 ([4]; read-out: IC50 (±SD), HT-29, ref 21): 2600 µM
- biomolecular quenching rate constant kq ([5]; 296 K): 1.51e+11 M⁻¹ s⁻¹
- Stern-Volmer quenching constant Ksv ([5]; 296 K): 1510 M⁻¹
- number of binding sites n ([5]; 296 K): 1.26
- quenching association constant Ka ([5]; 296 K): 19300 M⁻¹
- biomolecular quenching rate constant kq ([5]; 303 K): 1.59e+11 M⁻¹ s⁻¹
- Stern-Volmer quenching constant Ksv ([5]; 303 K): 1590 M⁻¹
- number of binding sites n ([5]; 303 K): 1.23
- quenching association constant Ka ([5]; 303 K): 15800 M⁻¹
- biomolecular quenching rate constant kq ([5]; 310 K): 1.81e+11 M⁻¹ s⁻¹
- Stern-Volmer quenching constant Ksv ([5]; 310 K): 1810 M⁻¹
- number of binding sites n ([5]; 310 K): 1.19
- quenching association constant Ka ([5]; 310 K): 12100 M⁻¹
- biomolecular quenching rate constant kq ([5]; 317 K): 2.05e+11 M⁻¹ s⁻¹
- Stern-Volmer quenching constant Ksv ([5]; 317 K): 2050 M⁻¹
- number of binding sites n ([5]; 317 K): 1.16
- quenching association constant Ka ([5]; 317 K): 9500 M⁻¹
- Förster critical energy transfer distance R0 [6]: 3.38 nm
- binding distance r (donor-acceptor) [6]: 4.44 nm
- efficiency of energy transfer E [6]: 0.162
- ∆G° ([7]; 296 K): -4.293 kcal/mol
- ∆G° ([7]; 303 K): -4.46 kcal/mol
- ∆G° ([7]; 310 K): -4.625 kcal/mol
- ∆G° ([7]; 317 K): -4.792 kcal/mol
- ∆H° [7]: 2.768 kcal/mol
- ∆S° [7]: 99.78 J/mol K

Structure (SMILES): [Cl-].[Cl-].[Ti+4].c1cc[cH-]c1.c1cc[cH-]c1 [Cp2TiCl2, titanocene dichloride]
- other secondary structure content of apo-hTf ([1]; compound concentration 0.4 (M)): 18.9%
- random coil content of apo-hTf ([1]; compound concentration 0.4 (M)): 33.8%
- α-helix content of apo-hTf ([1]; compound concentration 0.4 (M)): 29.3%
- β-sheet content of apo-hTf ([1]; compound concentration 0.4 (M)): 18%
- other secondary structure content of apo-hTf ([1]; compound concentration 0.8 (M)): 18.9%
- random coil content of apo-hTf ([1]; compound concentration 0.8 (M)): 33.8%
- α-helix content of apo-hTf ([1]; compound concentration 0.8 (M)): 29.1%
- β-sheet content of apo-hTf ([1]; compound concentration 0.8 (M)): 18.2%
- other secondary structure content of apo-hTf ([1]; compound concentration 1.2 (M)): 18.8%
- random coil content of apo-hTf ([1]; compound concentration 1.2 (M)): 33.9%
- α-helix content of apo-hTf ([1]; compound concentration 1.2 (M)): 29%
- β-sheet content of apo-hTf ([1]; compound concentration 1.2 (M)): 18.3%
- other secondary structure content of apo-hTf ([1]; compound concentration 1.6 (M)): 18.9%
- random coil content of apo-hTf ([1]; compound concentration 1.6 (M)): 33.9%
- α-helix content of apo-hTf ([1]; compound concentration 1.6 (M)): 28.8%
- β-sheet content of apo-hTf ([1]; compound concentration 1.6 (M)): 18.4%
- other secondary structure content of apo-hTf ([1]; compound concentration 2 (M)): 18.9%
- random coil content of apo-hTf ([1]; compound concentration 2 (M)): 34%
- α-helix content of apo-hTf ([1]; compound concentration 2 (M)): 28.6%
- β-sheet content of apo-hTf ([1]; compound concentration 2 (M)): 18.5%
- other secondary structure content of apo-hTf ([1]; compound concentration 2.4 (M)): 19%
- random coil content of apo-hTf ([1]; compound concentration 2.4 (M)): 34%
- α-helix content of apo-hTf ([1]; compound concentration 2.4 (M)): 28.4%
- β-sheet content of apo-hTf ([1]; compound concentration 2.4 (M)): 18.6%
- IC50 ([2]; read-out: IC50 (±SD), MCF-7, ref 82): 570 µM
- Ka at 280 nm [3]: 2890 M⁻¹
- Association constants, Ka, 280 nm ([3]; pH 7.4): 2.89 10^3 M^−1
- IC50 ([4]; read-out: IC50 (±SD), HT-29, ref 82): 413 µM
- biomolecular quenching rate constant kq ([5]; 296 K): 1.53e+11 M⁻¹ s⁻¹
- Stern-Volmer quenching constant Ksv ([5]; 296 K): 1530 M⁻¹
- number of binding sites n ([5]; 296 K): 1.11
- quenching association constant Ka ([5]; 296 K): 4500 M⁻¹
- biomolecular quenching rate constant kq ([5]; 303 K): 1.68e+11 M⁻¹ s⁻¹
- Stern-Volmer quenching constant Ksv ([5]; 303 K): 1680 M⁻¹
- number of binding sites n ([5]; 303 K): 1.09
- quenching association constant Ka ([5]; 303 K): 4100 M⁻¹
- biomolecular quenching rate constant kq ([5]; 310 K): 1.76e+11 M⁻¹ s⁻¹
- Stern-Volmer quenching constant Ksv ([5]; 310 K): 1760 M⁻¹
- number of binding sites n ([5]; 310 K): 1.07
- quenching association constant Ka ([5]; 310 K): 3600 M⁻¹
- biomolecular quenching rate constant kq ([5]; 317 K): 1.93e+11 M⁻¹ s⁻¹
- Stern-Volmer quenching constant Ksv ([5]; 317 K): 1930 M⁻¹
- number of binding sites n ([5]; 317 K): 1.05
- quenching association constant Ka ([5]; 317 K): 3100 M⁻¹
- Förster critical energy transfer distance R0 [6]: 5.03 nm
- binding distance r (donor-acceptor) [6]: 6.77 nm
- efficiency of energy transfer E [6]: 0.144
- ∆G° ([7]; 296 K): -4.316 kcal/mol
- ∆G° ([7]; 303 K): -4.465 kcal/mol
- ∆G° ([7]; 310 K): -4.613 kcal/mol
- ∆G° ([7]; 317 K): -4.761 kcal/mol
- ∆H° [7]: 1.94 kcal/mol
- ∆S° [7]: 88.48 J/mol K
